Results on one substance are retold here after paper PMC3867294 (Biochemical and biophysical research communications, 2013).

The conditions of data set [1]: cited from earlier work.
Data set [2] has as its system liver inflammation in endotoxemic rats. The data set is described as follows: Liver histology. Format: in vivo, Sprague-Dawley rats. The note with it: 2.5 mg/kg mR18L i.p. without LPS; H&E sections; n=3. The method, boiled down: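 Male Sprague-Dawley rats received test compound 2.5 mg/kg i.p., with or without LPS 5 mg/kg i.p. one minute before, and were killed at 2 h. Liver was formalin-fixed, paraffin-embedded, cut at 5 μm and H&E-stained. A blinded pathologist scored it subjectively. Segmented neutrophils were counted at x40, 30 fields from 10 random portal areas. n=3 control, n=4 LPS groups.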

Data set [3] concerns LPS-mediated inflammation in rats. Format: in vivo. The conditions noted are these: n=3 rats/group.
Data set [4] has the same test system. The experiment in a line: Protocol 1: plasma cytokines. It counts as in vivo, Sprague-Dawley rats.
The test system of data set [5] is endotoxin activity of LPS. The data set is described as follows: Endotoxin activity in rat plasma by LAL assay, protocol 1. It counts as in vivo, Sprague-Dawley rats. The note with it: 2h post 5 mg/kg LPS and 2.5 mg/kg mR18L, n=5-7/group, P<0.05 vs LPS alone. The method, boiled down:
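Adult male Sprague-Dawley rats (322±8 g) got E. coli 026:B6 LPS at 5 mg/kg i.p. and, one minute later, test compound at 2.5 mg/kg i.p. at a different site. Rats were killed at 2 h and the plasma was frozen. Endotoxin activity was read by kinetic-colorimetric LAL assay, n=5–7/group. Groups were compared by one-way ANOVA with Bonferroni, mean±SEM.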

The test system of the next data set is hepatocytes. The conditions noted are these: in-vitro; cited from earlier work.
Data set [6] relates to LPS-mediated inflammation in rats. The experiment in a line: Protocol 2: mR18L one hour post LPS, rat plasma at 6h post LPS. It counts as in vivo, Sprague-Dawley rats. The conditions noted are these: 2.5 mg/kg mR18L one hour post 5 mg/kg LPS. The method, boiled down:
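Rats got LPS (E. coli 026:B6, 5 mg/kg i.p.), then test compound 2.5 mg/kg one hour later; n=5/group. Plasma was taken at baseline and 6 h. Measures: cholesterol and triglycerides by kit; IL-6 and IL-10 by ELISA; endotoxin by kinetic LAL. PON1 was read as paraoxon-driven 4-nitrophenol release at 405 nm. Tests: paired t-test vs baseline, unpaired vs LPS.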

Another data set relates to iNOS (NOS2) in rat liver. The data set is described as follows: iNOS expression in liver tissue by immunoblotting. Format: in vivo, Sprague-Dawley rats. The note with it: 2.5 mg/kg mR18L with 5 mg/kg LPS; 2h post LPS; immunoblot, n=6 in LPS groups; P<0.05 vs LPS alone.
The subject of data set [7] is atherosclerosis and plasma cholesterol in mouse models. The note with it: oral and intravenous administration; cited from earlier work.
Setting [8] is: 2.5 mg/kg mR18L i.p. one minute post 5 mg/kg LPS, 2h post LPS, n=5-7 rats/group.

Consider “Ac-GFRRFLGSWARIYRAFVG-NH2 [mR18L, Ac-G-F-R-R-F-L-G-S-W-A-R-I-Y-R-A-F-V-G-NH2]”, for which the “lytic properties relative to 18L” value in [1] is reported as “substantially reduced lytic properties”. For the same substance, in [2], the “liver morphology and histology, mR18L alone” value was “normal morphological and histological features without signs of inflammation or tissue damage”. Besides, the “tolerance to mR18L” value in [3] (1, 2.5 and 5 mg/kg mR18L i.p. one minute post 5 mg/kg LPS i.p.) is “All rats demonstrated tolerance”. In addition, the “LPS-mediated plasma elevation of TNF-α” value in data set [3] (starting at the lowest tested dose of 1 mg/kg mR18L i.p., 5 mg/kg LPS) is recorded as “significantly reduced”. Further, in data set [4] (setting [8]), the “LPS-mediated elevation of plasma IL-6” value is reported as “significantly reduced”, the “LPS-mediated elevation of plasma TNF-α” value was “significantly reduced” and the “plasma anti-inflammatory cytokine IL-10” value is on record as “without significantly reducing”. Also, in [4] (2.5 mg/kg mR18L i.p. without LPS, 2h, n=5 rats/control group), the “normal levels of TNF-α, IL-6 and IL-10 in rat plasma, mR18L administered alone” value is “no effects”. The “endotoxin activity in plasma of LPS-treated rats” value in [5] is on record as “significantly reduced”. In addition, in the data set on hepatocytes, the “uptake of atherogenic lipoproteins by hepatocytes” value was “able to enhance uptake”. Also, in data set [6] (n=5, P<0.05 vs baseline), the “increase of plasma PON1 activity in LPS-treated rats” value amounted to 15%. Further, in data set [6] (n=5 rats/group), the “LPS-mediated elevation of plasma triglyceride” value was “reduced” and the plasma cholesterol result is “not affecting”. Moreover, in data set [6] (n=5 rats/group, vs LPS), the “reduction of plasma levels of IL-6” value is on record as 57% and the “reduction of plasma levels of IL-10” value was 38%. Moreover, the “increase of IL-10 to IL-6 ratio” value in data set [6] (not shown) worked out at 24%. In data set [6] (LAL assay, n=5 rats/group, vs LPS), the “reduction of plasma endotoxin activity” value was found to be 30%. For the same substance, the “LPS-mediated iNOS elevation in liver” value in the data set on iNOS (NOS2) in rat liver is on record as “reduced”. For the same substance, in data set [7], the atherosclerotic lesion formation entry is listed as “inhibited” and the “plasma cholesterol levels, mainly VLDL” value was “decreased”.
